The source made the active and inactive calls. The calls are words filed in the database; no cut-off is given here.

Data set [1] is described as follows: Drug localization in nucleus of DM1-patient derived myotubes at 5 uM measured after 24 hrs by live-cell fluorescence microscopy. Format: ADME, subcellular. Conditions: human, myotube. The procedure, abridged: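 DM1 patient myotubes bearing 1300 r(CUG) repeats given 5 μM agent; subcellular localization followed via intrinsic fluorescence of the H RNA-binding modules.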

Data set [2] is described as follows: Cytotoxicity against DM1-patient derived myotubes assessed as change in cellular morphology at 5 uM measured after 48 hrs. The conditions noted are these: human, myotube. The procedure, abridged: (§1)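 Cell morphology of DM1 patient-derived myotubes inspected during 48 h splicing treatment at 5 μM; agents altering morphology were re-tested at 1 μM.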
A short description of data set [3]: Cytotoxicity against DM1-patient derived myotubes assessed as change in cellular morphology at 1 uM measured after 48 hrs. Conditions: human, myotube. The procedure, abridged: as §1
In data set [4] the test system is r(CUG) repeat expansion. The experiment in a line: Binding affinity to r(CUG)exp RNA repeat in DM1-patient derived myotubes assessed as improvement in MBNL1 exon 5 splicing defect at 1 uM measured after 48 hrs by RT-qPCR analysis relative to control. The conditions noted are these: Homo sapiens, Myotube. The procedure, abridged: (§2)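 DM1 patient-derived myotubes (1300 r(CUG) repeats) treated 48 h, then MBNL1 exon 5 splicing rescue measured. Single-dose screens at 5 μM or 1 μM, where 1 μM was used if 5 μM altered morphology, n = 3. Dose–response also run, n = 6. SD shown; one-way ANOVA.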

Data set [5] deals with r(CUG) repeat expansion. The data set is described as follows: Binding affinity to r(CUG)exp RNA repeat in DM1-patient derived myotubes assessed as improvement in MBNL1 exon 5 splicing defect at 5 uM measured after 48 hrs by RT-qPCR analysis relative to control. Conditions: Homo sapiens, Myotube. The procedure, abridged:
as §2

Data set [6] addresses r(CUG) repeat expansion. The data set is described as follows: Binding affinity to r(CUG)12 RNA repeat (unknown origin) measured after 10 mins by fluorescence assay. Format: nucleic-acid assay.
The target in data set [7] is r(CUG) repeat expansion. The experiment in a line: Binding affinity to 5'-biotinylated r(CUG)12 RNA repeat (unknown origin) assessed as disruption of r(CUG)12-His-tagged MBNL1 complex formation preincubated for 15 mins followed by MBNL1 addition and measured after 15 mins by TR-FRET assay. Format: nucleic-acid assay.
For data set [8], the system named is r(CUG) repeat expansion. The data set is described as follows: Binding affinity to r(CUG)exp RNA repeat in DM1-patient derived myotubes assessed as improvement in MBNL1 exon 5 splicing defect measured after 48 hrs by RT-qPCR analysis. The class given is tissue-based. Conditions: Homo sapiens, Myotube, dose 0.04-1 µM.
Data set [9] concerns r(CUG) repeat expansion. The data set is described as follows: Binding affinity to r(CUG)exp RNA repeat in DM1-patient derived myotubes assessed as improvement in MBNL1 exon 5 splicing defect at 0.2 uM measured after 48 hrs by RT-qPCR analysis relative to control. The conditions noted are these: Homo sapiens, Myotube. The procedure, abridged: as §2
Data set [10] concerns Myotube. The experiment in a line: Effect on alternative splicing of MAP4K4 exon 22a in DM1-patient derived myotubes at 0.04 to 1 uM measured after 48 hrs by RT-qPCR analysis. The class given is functional. The conditions noted are these: Homo sapiens, dose 0.04-1 µM.
Data set [11] relates to Nucleic Acid. The data set is described as follows: Binding affinity to r(CG)8 RNA repeat (unknown origin) measured after 10 mins by fluorescence assay. The class given is nucleic-acid assay.
Data set [12] relates to Myotube. The experiment in a line: Effect on DMPK transcription in DM1-patient derived myotubes at 0.04 to 1 uM measured after 48 hrs by RT-qPCR analysis. Format: functional. Conditions: Homo sapiens, dose 0.04-1 µM. The procedure, abridged: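 Transcript levels, either DMPK or r(CUG) repeat-containing mRNAs, quantified by RT-qPCR in treated DM1 myotubes; n = 6, one-way ANOVA.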

Data set [13] relates to Myotube. The experiment in a line: Effect on MBNL1 exon 5 splicing in wild type human myotubes at 0.04 to 1 uM measured after 48 hrs by RT-qPCR analysis. Conditions: dose 0.04-1 µM. The class given is functional.
Data set [14] concerns r(CUG) repeat expansion. The data set is described as follows: Binding affinity to r(CUG)exp RNA repeat in DM1-patient derived myotubes assessed as reduction in number of r(CUG)exp-MBNL1 foci at 1 uM measured after 48 hrs by RNA fluorescence in situ hybridization assay. The conditions noted are these: Homo sapiens, Myotube. Set-up: scale not given: the % may be the effect or the level left. The procedure, abridged:
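Nuclear foci counted in DM1 myotubes by confocal imaging: MBNL1 by immunofluorescence, r(CUG)exp by RNA FISH. Foci per nucleus from 40 nuclei per replicate, n = 3; Student's t-test.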

Regarding `CNCCCCN(CC(=O)N(CCCNC(=O)CCCOc1cccc(-c2nc3ccc(-c4nc5cc(N6CCN(C)CC6)ccc5[nH]4)cc3[nH]2)c1)CC(N)=O)C(=O)CN(Cc1ccc(OC)cc1)C(=O)CN(CCCCNC)C(=O)CN(C(=O)CCCOc1cccc(-c2nc3ccc(-c4nc5cc(N6CCN(C)CC6)ccc5[nH]4)cc3[nH]2)c1)C1CCCCC1`, the Drug uptake entry in data set [1] was “Active”. The Activity result in data set [2] is “Toxic”; in data set [3], “Non-Toxic”. The result in data set [4] was inactive.

With `CCCN(CC(=O)N(CCCNC(=O)CCCOc1cccc(-c2nc3ccc(-c4nc5cc(N6CCN(C)CC6)ccc5[nH]4)cc3[nH]2)c1)CC(N)=O)C(=O)CN(CCO)C(=O)CN(CCN)C(=O)CN(CCN1CCOCC1)C(=O)CCCOc1cccc(-c2nc3ccc(-c4nc5cc(N6CCN(C)CC6)ccc5[nH]4)cc3[nH]2)c1`, the Drug uptake result in data set [1] is recorded as “Active”. In data set [2], the Activity result is “Non-Toxic”.

`CCCN(CC(=O)N(CCC)CC(=O)N(CCC)CC(=O)N(CCC)CC(=O)N(CC(N)=O)Cc1cn(CCCNC(=O)CCCOc2ccc(-c3nc4ccc(-c5nc6cc(N7CCN(C)CC7)ccc6[nH]5)cc4[nH]3)cc2)nn1)C(=O)CNCc1cn(CCCNC(=O)CCCOc2cccc(-c3nc4ccc(-c5nc6cc(N7CCN(C)CC7)ccc6[nH]5)cc4[nH]3)c2)nn1`: in data set [1], the Drug uptake entry was “Active”. Moreover, the Activity in [5] was 30%. In addition, the outcome in data set [4] was inactive. The same molecule yielded an EC50 in [6] of 1140 nM. The IC50 in data set [7] came to 32200 nM.

For `COc1ccc(CN(CC(=O)N(CCCNC(=O)CCCOc2cccc(-c3nc4ccc(-c5nc6cc(N7CCN(C)CC7)ccc6[nH]5)cc4[nH]3)c2)CC(N)=O)C(=O)CN(Cc2cccnc2)C(=O)CN(C(=O)CN(C)C(=O)CCCOc2cccc(-c3nc4ccc(-c5nc6cc(N7CCN(C)CC7)ccc6[nH]5)cc4[nH]3)c2)C2CC2)cc1`, the Drug uptake entry in data set [1] is reported as “Active”. Moreover, the Activity entry in [2] is “Toxic”; in [3], “Non-Toxic”; in [8], “Dose-dependent effect”; in data set [9] it was 2%. For the same molecule, the result in data set [4] was Active.

In the case of `CNCCCCN(CC(=O)N(CCCNC(=O)CCCOc1cccc(-c2nc3ccc(-c4nc5cc(N6CCN(C)CC6)ccc5[nH]4)cc3[nH]2)c1)CC(N)=O)C(=O)CN(CCCCNC)C(=O)CN(CCO)C(=O)CN(Cc1cccnc1)C(=O)CCCOc1cccc(-c2nc3ccc(-c4nc5cc(N6CCN(C)CC6)ccc5[nH]4)cc3[nH]2)c1`, in data set [1], the Drug uptake entry was “Active”. Moreover, the Activity entry in data set [2] is on record as “Non-Toxic”.

With `CNCCCCN(CC(=O)N(CCCCNC)CC(=O)N(CCN)CC(=O)N(CCCNC(=O)CCCOc1cccc(-c2nc3ccc(-c4nc5cc(N6CCN(C)CC6)ccc5[nH]4)cc3[nH]2)c1)CC(N)=O)C(=O)CN(C)C(=O)CCCOc1cccc(-c2nc3ccc(-c4nc5cc(N6CCN(C)CC6)ccc5[nH]4)cc3[nH]2)c1`, the Drug uptake result in [1] is on record as “Active”. Further, the figures for the Activity entry in data set [2] and in [3] were “Toxic” and “Non-Toxic”, respectively. In addition, the outcome in data set [4] was Active.

Regarding `CNCCCCN(CC(=O)N(CC(=O)N(CC(=O)N(CCO)CC(=O)N(CCCNC(=O)CCCOc1cccc(-c2nc3ccc(-c4nc5cc(N6CCN(C)CC6)ccc5[nH]4)cc3[nH]2)c1)CC(N)=O)C1CCCCC1)Cc1cccnc1)C(=O)CCCOc1cccc(-c2nc3ccc(-c4nc5cc(N6CCN(C)CC6)ccc5[nH]4)cc3[nH]2)c1`, the Drug uptake entry in data set [1] is listed as “Active”. Also, the Activity result in [2] is “Non-Toxic”.

`CNCCCCN(CC(=O)N(CC(=O)N(CCCNC(=O)CCCOc1cccc(-c2nc3ccc(-c4nc5cc(N6CCN(C)CC6)ccc5[nH]4)cc3[nH]2)c1)CC(N)=O)C1CC1)C(=O)CN(CCOC)C(=O)CN(CCO)C(=O)CCCOc1cccc(-c2nc3ccc(-c4nc5cc(N6CCN(C)CC6)ccc5[nH]4)cc3[nH]2)c1`: the Drug uptake entry in [1] is “Active”. Besides, the Activity result in data set [2] is reported as “Non-Toxic”.

As for `COCCN(CC(=O)N(CCCNC(=O)CCCOc1cccc(-c2nc3ccc(-c4nc5cc(N6CCN(C)CC6)ccc5[nH]4)cc3[nH]2)c1)CC(N)=O)C(=O)CN(CCN)C(=O)CN(Cc1ccc(OC)cc1)C(=O)CN(CCN)C(=O)CCCOc1cccc(-c2nc3ccc(-c4nc5cc(N6CCN(C)CC6)ccc5[nH]4)cc3[nH]2)c1`, in data set [1], the Drug uptake entry is listed as “Active”. Also, the Activity result in data set [2] is reported as “Non-Toxic”.

As to `CNCCCCN(CC(=O)N(CCN)CC(=O)N(CCCNC(=O)CCCOc1cccc(-c2nc3ccc(-c4nc5cc(N6CCN(C)CC6)ccc5[nH]4)cc3[nH]2)c1)CC(N)=O)C(=O)CN(Cc1ccccc1)C(=O)CN(C)C(=O)CCCOc1cccc(-c2nc3ccc(-c4nc5cc(N6CCN(C)CC6)ccc5[nH]4)cc3[nH]2)c1`, the Drug uptake entry in [1] was “Active”. Moreover, in data set [2], the Activity result is reported as “Non-Toxic”.

As to `CNCCCCN(CC(=O)N(CCN)CC(=O)N(CCCNC(=O)CCCOc1cccc(-c2nc3ccc(-c4nc5cc(N6CCN(C)CC6)ccc5[nH]4)cc3[nH]2)c1)CC(N)=O)C(=O)CN(C)C(=O)CN(CCCn1ccnc1)C(=O)CCCOc1cccc(-c2nc3ccc(-c4nc5cc(N6CCN(C)CC6)ccc5[nH]4)cc3[nH]2)c1`, the outcome in [10], in data set [11], in data set [12] and in [13] was inactive. In addition, in [1], the Drug uptake entry is listed as “Active”. In addition, the Activity result in [2] is “Toxic”; in data set [3] it was “Non-Toxic”; in [8], “Dose-dependent effect”; in data set [9], 7%; in data set [14], 20%. In addition, the result in data set [4] was Active. The midpoint of the response in data set [6], the EC50, lay at 106 nM. Further, in data set [7], the IC50 was 2800 nM.

Turning to `CNCCCCN(CC(=O)N(CCC(=O)N1CCCC1)CC(=O)N(CCCNC(=O)CCCOc1cccc(-c2nc3ccc(-c4nc5cc(N6CCN(C)CC6)ccc5[nH]4)cc3[nH]2)c1)CC(N)=O)C(=O)CN(CCO)C(=O)CN(CCC(=O)N1CCCC1)C(=O)CCCOc1cccc(-c2nc3ccc(-c4nc5cc(N6CCN(C)CC6)ccc5[nH]4)cc3[nH]2)c1`, in data set [1], the Drug uptake entry is given as “Active”. Also, the Activity result in [2] is “Non-Toxic”.

With `CCCN(CC(=O)N(CCCCNC)CC(=O)N(C)CC(=O)N(CCCNC(=O)CCCOc1cccc(-c2nc3ccc(-c4nc5cc(N6CCN(C)CC6)ccc5[nH]4)cc3[nH]2)c1)CC(N)=O)C(=O)CN(CCO)C(=O)CCCOc1cccc(-c2nc3ccc(-c4nc5cc(N6CCN(C)CC6)ccc5[nH]4)cc3[nH]2)c1`, in data set [1], the Drug uptake result is “Active”. Besides, the Activity entry in [2] is recorded as “Non-Toxic”.
